Legend:
[1] = molecular target: T1, Vascular endothelial growth factor receptor 2 (Homo sapiens, UniProt P35968); experiment: In vitro inhibition of Vascular endothelial growth factor receptor 2 at 10 uM ATP
[2] = molecular target: T1, Vascular endothelial growth factor receptor 2; experiment: Inhibition of KDR-induced MAP kinase autophosphorylation assay in HUVEC cells; assay type: functional, cell-based
In short: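 Low-passage HUVECs (passage 3-12) were grown to confluence, serum-starved, treated with compound or DMSO, then stimulated with VEGF. Cells were lysed, run on SDS-PAGE and immunoblotted quantitatively with a phospho-p42/44 MAP kinase (pERK1/2) antibody. Inhibition is expressed as a percent of VEGF-stimulated phosphorylation in DMSO controls. IC50 values are the mean of three independent experiments.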

[3] = molecular target: Fibroblast growth factor receptor 1 (Mus musculus, UniProt P16092); experiment: Inhibition of mouse Fibroblast growth factor receptor 1 expressed in NIH 3T3 fibroblasts
In short: (§1)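 Cell-based counterscreen for growth-factor-induced p42/44 MAP kinase phosphorylation through EGFR, insulin receptor or FGFR-1. Cells were grown, treated and fixed in 96-well plates, and phosphorylation was read by phospho-specific ELISA.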

[4] = Inhibition of fibroblast growth factor receptor 1
Insulin receptor [5] = molecular target: T2, Insulin receptor (Homo sapiens, UniProt P06213); experiment: Inhibition of beta IRK tyrosine kinase
[6] = molecular target: Platelet-derived growth factor receptor (Homo sapiens, UniProt P09619+P16234); experiment: Inhibition of PDGF-R2 tyrosine kinase; assay type: protein-complex assay
Angiopoietin-1 receptor = Angiopoietin-1 receptor (Homo sapiens, UniProt Q02763); experiment: Inhibition of tyrosine protein kinase receptor TIE-2
[7] = Inhibition of c-Src tyrosine kinase
[8] = molecular target: Macrophage colony-stimulating factor 1 receptor (Homo sapiens, UniProt P07333); experiment: Inhibition of c-fms tyrosine kinase
[9] = molecular target: T3, Epidermal growth factor receptor (Homo sapiens, UniProt P00533); experiment: Inhibition of human Epidermal growth factor receptor expressed in A431
In short: (§2)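 Cell-based counterscreen. Cells were grown, treated with compound and fixed in wells. EGF-R-induced phosphorylation of MAP kinase was then read directly by a phosphorylation-specific ELISA.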

Insulin receptor [10] = molecular target: T2, Insulin receptor; experiment: Inhibition of human Insulin receptor expressed in CHO cells; assay type: cell-based; in short: as §1
HUVEC = experiment: Inhibitory concentration against HUVEC cells; assay type: functional, cell-based; settings: Homo sapiens
[11] = molecular target: T3, Epidermal growth factor receptor; experiment: Inhibition of human epidermal growth factor receptor; in short: as §2
Rattus norvegicus [12] = organism: Rattus norvegicus; experiment: Total tube length (arbitrary units) of aortic rings was measured by aortic ring assay in rat at 30 uM concentration of the compound; assay type: functional, Aorta
In short: (§3)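 Rings cut from rat aorta were embedded in collagen gels containing 5 ng/mL VEGF and cultured for 7 days with test compound. The total length of capillary-like sprouts growing out from each ring was measured in arbitrary units and reported with SEM.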

Rattus norvegicus [13] = organism: Rattus norvegicus; experiment: Total tube length (arbitrary units) of aortic rings was measured by aortic ring assay in rat at 0.3 uM concentration of the compound; assay type: functional, Aorta; in short: as §3
Rattus norvegicus [14] = organism: Rattus norvegicus; experiment: Total tube length (arbitrary units) of aortic rings was measured by aortic ring assay in rat at 3 uM concentration of the compound; assay type: functional, Aorta; in short: as §3
[15] = Inhibition of Fibroblast growth factor receptor 1

Sequence of Macrophage colony-stimulating factor 1 receptor (P07333 whole entry): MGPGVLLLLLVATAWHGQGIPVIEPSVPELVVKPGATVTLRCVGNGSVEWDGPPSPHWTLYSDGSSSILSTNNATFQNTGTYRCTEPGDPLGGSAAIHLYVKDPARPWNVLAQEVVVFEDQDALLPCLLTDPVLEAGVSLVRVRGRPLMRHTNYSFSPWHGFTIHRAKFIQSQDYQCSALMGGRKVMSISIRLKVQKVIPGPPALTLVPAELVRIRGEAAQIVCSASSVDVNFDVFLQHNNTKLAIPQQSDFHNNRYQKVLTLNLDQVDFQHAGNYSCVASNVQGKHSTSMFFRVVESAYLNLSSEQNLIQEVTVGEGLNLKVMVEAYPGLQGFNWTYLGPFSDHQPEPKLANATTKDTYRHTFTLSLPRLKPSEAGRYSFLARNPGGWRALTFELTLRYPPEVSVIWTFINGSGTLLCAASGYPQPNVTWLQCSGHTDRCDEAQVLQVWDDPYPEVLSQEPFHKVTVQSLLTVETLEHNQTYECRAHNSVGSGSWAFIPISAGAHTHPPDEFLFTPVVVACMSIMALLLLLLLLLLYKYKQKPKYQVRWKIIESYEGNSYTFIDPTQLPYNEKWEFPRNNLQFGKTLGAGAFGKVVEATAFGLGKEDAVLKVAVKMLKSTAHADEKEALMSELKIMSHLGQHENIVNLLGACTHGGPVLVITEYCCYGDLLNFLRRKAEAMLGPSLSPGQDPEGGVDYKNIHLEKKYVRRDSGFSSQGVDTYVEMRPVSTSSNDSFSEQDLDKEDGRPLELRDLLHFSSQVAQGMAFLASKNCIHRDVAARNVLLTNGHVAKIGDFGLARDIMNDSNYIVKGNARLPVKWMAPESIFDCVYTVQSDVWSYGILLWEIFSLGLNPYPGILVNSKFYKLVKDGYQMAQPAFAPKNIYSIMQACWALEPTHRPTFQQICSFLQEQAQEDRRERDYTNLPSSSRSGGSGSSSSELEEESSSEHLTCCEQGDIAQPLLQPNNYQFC
Sequence of Fibroblast growth factor receptor 1 (P16092 whole entry): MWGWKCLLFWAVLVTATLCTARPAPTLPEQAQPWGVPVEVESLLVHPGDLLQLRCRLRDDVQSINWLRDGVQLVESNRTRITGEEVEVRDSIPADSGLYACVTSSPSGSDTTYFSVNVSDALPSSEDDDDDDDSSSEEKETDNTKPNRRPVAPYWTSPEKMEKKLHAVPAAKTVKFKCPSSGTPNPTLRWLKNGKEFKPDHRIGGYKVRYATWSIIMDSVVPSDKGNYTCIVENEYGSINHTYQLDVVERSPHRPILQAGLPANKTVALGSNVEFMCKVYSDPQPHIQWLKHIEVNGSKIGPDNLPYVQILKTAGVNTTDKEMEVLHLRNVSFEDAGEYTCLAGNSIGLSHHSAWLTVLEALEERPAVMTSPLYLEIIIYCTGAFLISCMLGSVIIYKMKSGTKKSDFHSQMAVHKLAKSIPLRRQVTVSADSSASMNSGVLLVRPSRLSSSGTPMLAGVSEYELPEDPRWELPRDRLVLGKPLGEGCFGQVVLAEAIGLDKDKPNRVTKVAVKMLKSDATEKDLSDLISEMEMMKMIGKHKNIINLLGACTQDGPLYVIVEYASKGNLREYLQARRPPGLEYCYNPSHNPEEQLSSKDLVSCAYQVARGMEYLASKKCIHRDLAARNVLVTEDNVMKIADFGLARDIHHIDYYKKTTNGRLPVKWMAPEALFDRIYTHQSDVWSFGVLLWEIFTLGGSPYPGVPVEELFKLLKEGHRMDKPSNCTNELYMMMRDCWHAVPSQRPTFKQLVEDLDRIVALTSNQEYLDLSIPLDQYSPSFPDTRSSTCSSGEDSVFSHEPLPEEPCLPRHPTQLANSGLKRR
T1 sequence (P35968 whole entry): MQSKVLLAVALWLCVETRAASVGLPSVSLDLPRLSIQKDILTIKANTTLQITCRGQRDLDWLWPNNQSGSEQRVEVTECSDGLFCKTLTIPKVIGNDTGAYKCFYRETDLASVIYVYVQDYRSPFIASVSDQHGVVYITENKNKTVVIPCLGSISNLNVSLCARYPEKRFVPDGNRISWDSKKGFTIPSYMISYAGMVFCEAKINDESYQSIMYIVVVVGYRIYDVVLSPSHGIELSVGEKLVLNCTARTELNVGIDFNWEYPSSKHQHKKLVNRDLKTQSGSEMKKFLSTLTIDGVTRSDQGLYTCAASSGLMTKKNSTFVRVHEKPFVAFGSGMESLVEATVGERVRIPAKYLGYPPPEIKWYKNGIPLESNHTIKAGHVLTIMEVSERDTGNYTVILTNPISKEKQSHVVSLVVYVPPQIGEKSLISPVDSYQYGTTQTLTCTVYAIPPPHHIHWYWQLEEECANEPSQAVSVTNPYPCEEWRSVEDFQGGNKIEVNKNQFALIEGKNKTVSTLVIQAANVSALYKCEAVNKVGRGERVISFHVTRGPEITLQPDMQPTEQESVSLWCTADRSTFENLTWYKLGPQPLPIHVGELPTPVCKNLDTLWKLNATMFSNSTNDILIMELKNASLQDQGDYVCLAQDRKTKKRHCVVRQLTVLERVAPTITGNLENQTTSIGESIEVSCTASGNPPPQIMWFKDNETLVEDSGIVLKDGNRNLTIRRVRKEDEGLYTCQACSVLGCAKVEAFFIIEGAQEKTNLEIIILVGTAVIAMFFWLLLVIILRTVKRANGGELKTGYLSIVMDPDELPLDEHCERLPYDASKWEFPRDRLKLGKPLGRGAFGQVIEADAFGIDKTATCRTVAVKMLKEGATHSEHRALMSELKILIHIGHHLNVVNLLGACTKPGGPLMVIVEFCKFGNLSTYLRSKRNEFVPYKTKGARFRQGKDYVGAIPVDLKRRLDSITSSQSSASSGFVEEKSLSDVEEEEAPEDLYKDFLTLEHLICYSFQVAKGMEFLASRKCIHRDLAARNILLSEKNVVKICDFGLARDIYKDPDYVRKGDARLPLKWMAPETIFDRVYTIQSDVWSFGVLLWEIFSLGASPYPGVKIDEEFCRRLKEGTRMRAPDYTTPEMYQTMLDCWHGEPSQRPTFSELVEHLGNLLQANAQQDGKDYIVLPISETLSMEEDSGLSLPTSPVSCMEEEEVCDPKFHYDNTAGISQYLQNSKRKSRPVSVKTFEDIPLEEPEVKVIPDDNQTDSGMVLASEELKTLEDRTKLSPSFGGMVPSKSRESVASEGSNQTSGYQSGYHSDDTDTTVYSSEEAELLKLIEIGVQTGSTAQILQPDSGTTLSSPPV
T3 sequence (P00533 whole entry): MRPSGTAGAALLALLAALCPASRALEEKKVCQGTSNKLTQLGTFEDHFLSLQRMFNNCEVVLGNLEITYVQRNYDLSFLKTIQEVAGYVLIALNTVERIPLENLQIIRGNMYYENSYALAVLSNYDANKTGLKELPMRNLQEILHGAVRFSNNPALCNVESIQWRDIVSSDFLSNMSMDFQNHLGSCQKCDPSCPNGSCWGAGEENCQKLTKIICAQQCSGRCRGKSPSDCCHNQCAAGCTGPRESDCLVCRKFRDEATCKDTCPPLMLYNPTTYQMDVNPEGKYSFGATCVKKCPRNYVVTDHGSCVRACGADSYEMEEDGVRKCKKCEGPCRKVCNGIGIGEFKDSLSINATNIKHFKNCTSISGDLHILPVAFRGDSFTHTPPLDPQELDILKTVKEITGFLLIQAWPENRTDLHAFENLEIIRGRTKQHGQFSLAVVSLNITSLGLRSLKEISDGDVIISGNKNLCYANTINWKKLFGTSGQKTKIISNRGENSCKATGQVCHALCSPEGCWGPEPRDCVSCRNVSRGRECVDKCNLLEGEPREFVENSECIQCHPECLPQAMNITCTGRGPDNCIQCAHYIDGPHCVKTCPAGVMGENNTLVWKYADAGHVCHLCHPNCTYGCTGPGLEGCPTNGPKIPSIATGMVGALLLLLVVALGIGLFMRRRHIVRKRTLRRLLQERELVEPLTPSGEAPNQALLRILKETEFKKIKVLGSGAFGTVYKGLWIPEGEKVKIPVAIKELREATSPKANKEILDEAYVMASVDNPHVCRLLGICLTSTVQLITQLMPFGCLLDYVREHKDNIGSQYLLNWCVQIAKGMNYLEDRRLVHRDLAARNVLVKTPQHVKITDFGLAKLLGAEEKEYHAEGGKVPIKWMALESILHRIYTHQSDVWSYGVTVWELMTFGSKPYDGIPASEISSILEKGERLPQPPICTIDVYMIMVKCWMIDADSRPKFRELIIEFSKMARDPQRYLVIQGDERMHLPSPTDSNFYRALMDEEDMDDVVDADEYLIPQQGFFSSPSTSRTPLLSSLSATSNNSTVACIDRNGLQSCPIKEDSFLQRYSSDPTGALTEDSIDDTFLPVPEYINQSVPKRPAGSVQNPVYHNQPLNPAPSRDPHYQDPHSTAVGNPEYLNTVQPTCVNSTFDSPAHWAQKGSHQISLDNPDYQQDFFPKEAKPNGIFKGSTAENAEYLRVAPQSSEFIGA

| Compound | IC50 [1] | IC50 [2] | IC50 [3] | IC50 [4] | IC50 (Insulin receptor [5]) | IC50 [6] | IC50 (Angiopoietin-1 receptor) | IC50 [7] | IC50 [8] | IC50 [9] | IC50 (Insulin receptor [10]) | IC50 [11] | IC50 [15] | IC50 (HUVEC) | Activity (Rattus norvegicus [12]) | Activity (Rattus norvegicus [13]) | Activity (Rattus norvegicus [14]) |
| --- | --- | --- | --- | --- | --- | --- | --- | --- | --- | --- | --- | --- | --- | --- | --- | --- | --- |
| CC(C)(Nc1nc(Cl)nc(Nc2ccc3ncsc3c2)n1)c1ccccc1 | 5500 nM | 1080 nM |  |  |  |  |  |  |  |  |  |  |  |  |  |  |  |
| CC(C)(Nc1nc(O)nc(Nc2ccc3ncsc3c2)n1)c1ccccc1 | 35 nM | 400 nM | > 10000 nM | > 12500 nM | 550 nM | 8000 nM | 1000 nM | 4300 nM | > 12500 nM | > 10000 nM | > 10000 nM |  |  |  |  |  |  |
| CC(C)N(Cc1ccccc1)c1nc(O)nc(Nc2ccc3ncsc3c2)n1 | 18 nM | 280 nM | > 10000 nM | > 12500 nM | 11000 nM | > 12500 nM | 180 nM | > 12500 nM | > 12500 nM |  | > 10000 nM | > 10000 nM |  | 280 nM | 36.3 | 1503 | 348 |
| CCN(Cc1ccccc1)c1nc(O)nc(Nc2ccc3ncsc3c2)n1 | 49 nM | 600 nM | > 10000 nM |  | 4000 nM | 2500 nM | 400 nM | 3100 nM | 4300 nM | > 10000 nM | > 10000 nM |  | > 12500 nM |  |  |  |  |
| CN(Cc1ccccc1)c1nc(O)nc(Nc2ccc3ncsc3c2)n1 | 320 nM | 2400 nM |  |  |  |  |  |  |  |  |  |  |  |  |  |  |  |
| Oc1nc(NCc2ccccc2)nc(Nc2ccc3ncsc3c2)n1 | 2000 nM | > 30000 nM |  |  |  |  |  |  |  |  |  |  |  |  |  |  |  |

Continued by falling IC50 [1], values first:

| IC50 [1] | IC50 [2] | IC50 [3] | IC50 [4] | IC50 (Insulin receptor [5]) | IC50 [6] | IC50 (Angiopoietin-1 receptor) | IC50 [7] | IC50 [8] | IC50 [9] | IC50 (Insulin receptor [10]) | IC50 [11] | IC50 [15] | Compound | IC50 (HUVEC) | Activity (Rattus norvegicus [12]) | Activity (Rattus norvegicus [13]) | Activity (Rattus norvegicus [14]) |
| --- | --- | --- | --- | --- | --- | --- | --- | --- | --- | --- | --- | --- | --- | --- | --- | --- | --- |
| 6100 nM | > 30000 nM |  |  |  |  |  |  |  |  |  |  |  | COc1nc(Nc2ccc3ncsc3c2)nc(NC(C)(C)c2ccccc2)n1 |  |  |  |  |
| 240 nM | > 20000 nM |  |  |  |  |  |  |  |  |  |  |  | CC(C)(Nc1nc(O)nc(Nc2ccc3[nH]cnc3c2)n1)c1ccccc1 |  |  |  |  |
| 40 nM | 840 nM | > 10000 nM | 1800 nM | 420 nM | 3900 nM | 700 nM | 1800 nM | 14000 nM | > 10000 nM | > 10000 nM |  |  | CC(C)(Nc1nc(NO)nc(Nc2ccc3ncsc3c2)n1)c1ccccc1 |  |  |  |  |
